Test results published in ChEMBL document CHEMBL2146394, “Design and synthesis of pyrrolo[3,2-d]pyrimidine HER2/EGFR dual inhibitors: improvement of the physicochemical and pharmacokinetic profiles for potent in vivo anti-tumor efficacy” (Bioorg Med Chem, 2012).
pIC50: −log10 of the molar value. One block for each molecule: values may come before it.

Columns and labels:
[1] = Apparent permeability across basolateral to apical side in human Caco2 cells at 10 umol/L; format: ADME, cell-based; conditions: Caco-2
Summary of the method: (§1)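 Confluent Caco-2 monolayers on collagen-coated polycarbonate Transwell membranes. HBSS with 10 mmol/L HEPES, 15 mmol/L glucose and 1% BSA, pH 7.3–7.5. Compound dosed at 10 µmol/L apically (A→B) or basolaterally (B→A), 37 °C, 5% CO₂. Receivers sampled at 1 and 2 h; LC/MS/MS. Papp from receiver concentration slope; duplicates.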

[2] = Apparent permeability across apical to basolateral side in human Caco2 cells at 10 umol/L; format: ADME, cell-based; conditions: Caco-2; summary of the method: as §1
BT-474 [3] = test: Growth inhibition of HER2 over-expressing human BT474 cells after 5 days; format: functional; conditions: BT-474, 120 h
Summary of the method: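 BT-474 cells kept in RPMI 1640 with 10% heat-inactivated FBS. Seeded at 3×10⁴ cells/well and allowed to attach overnight. Treated continuously with compound for 5 days. Live cells counted with a particle analyzer; GI₅₀ derived.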

[4] = Metabolic stability in human hepatic microsomes at 1 umol/L after 20 mins; format: ADME; conditions: liver microsomes, read-out: Stability
Summary of the method: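 Human liver microsomes (0.2 mg/mL protein) with 1 µmol/L compound in 50 mmol/L phosphate pH 7.4 plus an NADPH-generating system (glucose-6-phosphate, β-NADP⁺, G6PDH, MgCl₂). Incubated at 37 °C for 0 and 20 min, stopped with acetonitrile, duplicates. Remaining compound measured by HPLC with photodiode array detection.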

BT-474 [5] = test: Antitumor activity against human BT474 cells xenografted in BALB/c nu/nu mouse at 100 mg/kg, po bid administered 14 days measured on day 31 relative to control; format: functional
Summary of the method: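 BT-474 xenografts: 1×10⁷ cells in Matrigel implanted subcutaneously into the right flank of female BALB/c nu/nu mice. Estradiol dipropionate 0.25 mg given intramuscularly on days 0 and 7. Tumours of 200–300 mm³ used. Dosing 100 mg/kg orally bid in 0.5% methylcellulose for 14 days. Volume a×b²/2 by calipers. T/C (%) compared at day 31.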

Insulin receptor = Insulin receptor (Homo sapiens, UniProt P06213); test: Inhibition of INSR after 5 mins
Summary of the method: (§2)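 AlphaScreen tyrosine kinase assay: 50 mmol/L Tris-HCl pH 7.5, 5 mmol/L MnCl₂, 5 mmol/L MgCl₂, 0.01% Tween-20, 2 mmol/L DTT, biotinylated poly-Glu-Tyr (4:1), kinase-optimized enzyme, ATP and time (5–60 min). Seven compound concentrations, 0.01–10000 nmol/L, preincubated 5 min at room temperature. Stopped with EDTA plus streptavidin donor and PY-100 or PT66 acceptor beads; read after >12 h in the dark. Controls: no compound; no ATP.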

[6] = target: Serine/threonine-protein kinase B-raf (Homo sapiens, UniProt P15056); test: Inhibition of N-terminal FLAG-tagged B-raf expressed in baculovirus after 5 mins by scintillation counter
[7] = target: Mitogen-activated protein kinase kinase kinase 1 (Homo sapiens, UniProt Q13233); test: Inhibition of C-terminal FLAG-tagged MEKK expressed in baculovirus after 5 mins by scintillation counter
[8] = target: Receptor tyrosine-protein kinase erbB-4 (Homo sapiens, UniProt Q15303); test: Inhibition of HER4 cytoplasmic domain after 5 mins by scintillation counter
Summary of the method: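 HER4 cytoplasmic domain run as in the HER2/EGFR radiometric [γ-³²P]ATP filter assay: 5 min enzyme–compound preincubation, 10 min reaction at room temperature, TCA stop, scintillation count, nonlinear-regression IC₅₀.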

[9] = target: Tyrosine-protein kinase CSK (Homo sapiens, UniProt P41240); test: Inhibition of CSK after 5 mins; summary of the method: as §2
[10] = target: Mitogen-activated protein kinase kinase kinase 7 (Homo sapiens, UniProt O43318); test: Inhibition of N-terminal FLAG-tagged TAK1 expressed in baculovirus after 5 mins by scintillation counter
[11] = target: Glycogen synthase kinase-3 beta (Homo sapiens, UniProt P49841); test: Inhibition of N-terminal FLAG-tagged GSK3beta expressed in baculovirus after 5 mins by scintillation counter
[12] = target: Vascular endothelial growth factor receptor 2 (Homo sapiens, UniProt P35968); test: Inhibition of N-terminal FLAG-tagged VEGFR2 cytoplasmic domain expressed in baculovirus after 5 mins; summary of the method: as §2
Aurora kinase B = Aurora kinase B (Homo sapiens, UniProt Q96GD4); test: Inhibition of N-terminal His6-tagged Aurora B expressed in baculovirus after 5 mins by scintillation counter
[13] = target: Mitogen-activated protein kinase 8 (Homo sapiens, UniProt P45983); test: Inhibition of N-terminal FLAG-tagged JNK1 expressed in baculovirus after 5 mins by scintillation counter
[14] = Antitumor activity against human 4-1ST cells xenografted in BALB/c nu/nu mouse at 100 mg/kg, po bid administered 14 days measured on day 31 relative to control; format: functional
Summary of the method: (§3)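 4-1ST human gastric tumour tissue from donor animals minced and implanted subcutaneously in nude mice or nude rats. Tumours of 200–300 mm³ used. Compounds in 0.5% (w/v) methylcellulose given orally twice daily at 10 mL/kg for 14 days; control got vehicle. Doses expressed as salt-free. Caliper volume (a×b²/2) measured blind 2–3 times weekly. T/C (%) versus control; five mice or eight rats per group.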

Focal adhesion kinase 1 = Focal adhesion kinase 1 (Homo sapiens, UniProt Q05397); test: Inhibition of full length N-terminal FLAG-tagged FAK expressed in baculovirus after 5 mins; summary of the method: as §2
[15] = target: Mitogen-activated protein kinase kinase kinase 5 (Homo sapiens, UniProt Q99683); test: Inhibition of N-terminal FLAG-tagged ASK1 expressed in baculovirus after 5 mins by scintillation counter
[16] = target: Insulin-like growth factor 1 receptor (Homo sapiens, UniProt P08069); test: Inhibition of IGF-1R after 5 mins; summary of the method: as §2
[17] = Antitumor activity against human 4-1ST cells xenografted in F344/N jcl-rnu rat at 12.5 mg/kg, po bid administered 14 days measured on day 31 relative to control; format: functional; summary of the method: as §3
[18] = target: Dual specificity protein kinase TTK (Homo sapiens, UniProt P33981); test: Inhibition of N-terminal FLAG-tagged TTK expressed in baculovirus after 5 mins by scintillation counter
Angiopoietin-1 receptor = Angiopoietin-1 receptor (Homo sapiens, UniProt Q02763); test: Inhibition of TIE2 after 5 mins; summary of the method: as §2
[19] = target: Inhibitor of nuclear factor kappa-B kinase subunit beta (Homo sapiens, UniProt O14920); test: Inhibition of C-terminal FLAG-tagged IKKbeta expressed in baculovirus after 5 mins by scintillation counter
[20] = target: Fibroblast growth factor receptor 1 (Homo sapiens, UniProt P11362); test: Inhibition of FGFR1 after 5 min; summary of the method: as §2
[21] = target: Serine/threonine-protein kinase PLK1 (Homo sapiens, UniProt P53350); test: Inhibition of N-terminal FLAG-tagged PLK1 expressed in baculovirus after 5 mins by scintillation counter
[22] = target: Dual specificity mitogen-activated protein kinase kinase 1 (Homo sapiens, UniProt Q02750); test: Inhibition of N-terminal GST-tagged MEK1 after 5 mins by scintillation counter
[23] = target: T1, Tyrosine-protein kinase Lyn (Homo sapiens, UniProt P07948); test: Inhibition of LYN B after 5 mins; summary of the method: as §2
[24] = target: Mitogen-activated protein kinase 14 (Homo sapiens, UniProt Q16539); test: Inhibition of N-terminal FLAG-tagged p38alpha expressed in baculovirus after 5 mins by scintillation counter
[25] = target: Protein kinase C theta type (Homo sapiens, UniProt Q04759); test: Inhibition of N-terminal FLAG-tagged PKCtheta expressed in baculovirus after 5 mins by scintillation counter
[26] = target: T1, Tyrosine-protein kinase Lyn; test: Inhibition of LYN A after 5 mins; summary of the method: as §2
[27] = target: Mitogen-activated protein kinase 3 (Homo sapiens, UniProt P27361); test: Inhibition of N-terminal FLAG-tagged ERK1 expressed in baculovirus after 5 mins by scintillation counter
[28] = target: Proto-oncogene tyrosine-protein kinase Src (Homo sapiens, UniProt P12931); test: Inhibition of Src after 5 mins; summary of the method: as §2
[29] = target: Vascular endothelial growth factor receptor 1 (Homo sapiens, UniProt P17948); test: Inhibition of VEGFR1 after 5 mins; summary of the method: as §2
[30] = target: Fibroblast growth factor receptor 3 (Homo sapiens, UniProt P22607); test: Inhibition of FGFR3 after 5 mins; summary of the method: as §2
[31] = target: Cytoplasmic tyrosine-protein kinase BMX (Homo sapiens, UniProt P51813); test: Inhibition of full length N-terminal FLAG-tagged BMX expressed in baculovirus after 5 mins; summary of the method: as §2
[32] = target: Dual specificity mitogen-activated protein kinase kinase 5 (Homo sapiens, UniProt Q13163); test: Inhibition of N-terminal FLAG-tagged MEK5 expressed in baculovirus after 5 mins by scintillation counter
[33] = Antitumor activity against human 4-1ST cells xenografted in F344/N jcl-rnu rat at 25 mg/kg, po bid administered 14 days measured on day 31 relative to control; format: functional; summary of the method: as §3
[34] = Antitumor activity against human 4-1ST cells xenografted in BALB/c nu/nu mouse at 50 mg/kg, po bid administered 14 days measured on day 31 relative to control; format: functional; summary of the method: as §3
[35] = target: Hepatocyte growth factor receptor (Homo sapiens, UniProt P08581); test: Inhibition of c-Met after 5 mins; summary of the method: as §2
[36] = target: Mast/stem cell growth factor receptor Kit (Homo sapiens, UniProt P10721); test: Inhibition of c-kit after 5 mins; summary of the method: as §2
[37] = target: Tyrosine-protein kinase ZAP-70 (Homo sapiens, UniProt P43403); test: Inhibition of ZAP70 after 5 mins; summary of the method: as §2

T1 sequence (P07948 whole entry): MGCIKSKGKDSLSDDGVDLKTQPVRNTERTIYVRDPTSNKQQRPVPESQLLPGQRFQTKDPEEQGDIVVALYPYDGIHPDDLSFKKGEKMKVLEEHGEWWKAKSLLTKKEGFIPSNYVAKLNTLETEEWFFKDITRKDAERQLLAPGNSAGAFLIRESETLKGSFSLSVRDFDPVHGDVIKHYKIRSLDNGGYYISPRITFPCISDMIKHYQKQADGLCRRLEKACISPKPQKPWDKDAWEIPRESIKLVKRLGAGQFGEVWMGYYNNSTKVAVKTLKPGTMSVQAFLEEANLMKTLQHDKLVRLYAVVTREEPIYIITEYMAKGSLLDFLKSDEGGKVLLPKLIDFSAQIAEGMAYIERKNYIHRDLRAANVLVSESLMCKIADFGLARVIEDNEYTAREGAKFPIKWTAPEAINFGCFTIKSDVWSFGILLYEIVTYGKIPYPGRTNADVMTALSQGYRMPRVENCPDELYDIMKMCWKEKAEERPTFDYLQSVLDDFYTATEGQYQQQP
Mitogen-activated protein kinase kinase kinase 5, sequence (Q99683 whole entry): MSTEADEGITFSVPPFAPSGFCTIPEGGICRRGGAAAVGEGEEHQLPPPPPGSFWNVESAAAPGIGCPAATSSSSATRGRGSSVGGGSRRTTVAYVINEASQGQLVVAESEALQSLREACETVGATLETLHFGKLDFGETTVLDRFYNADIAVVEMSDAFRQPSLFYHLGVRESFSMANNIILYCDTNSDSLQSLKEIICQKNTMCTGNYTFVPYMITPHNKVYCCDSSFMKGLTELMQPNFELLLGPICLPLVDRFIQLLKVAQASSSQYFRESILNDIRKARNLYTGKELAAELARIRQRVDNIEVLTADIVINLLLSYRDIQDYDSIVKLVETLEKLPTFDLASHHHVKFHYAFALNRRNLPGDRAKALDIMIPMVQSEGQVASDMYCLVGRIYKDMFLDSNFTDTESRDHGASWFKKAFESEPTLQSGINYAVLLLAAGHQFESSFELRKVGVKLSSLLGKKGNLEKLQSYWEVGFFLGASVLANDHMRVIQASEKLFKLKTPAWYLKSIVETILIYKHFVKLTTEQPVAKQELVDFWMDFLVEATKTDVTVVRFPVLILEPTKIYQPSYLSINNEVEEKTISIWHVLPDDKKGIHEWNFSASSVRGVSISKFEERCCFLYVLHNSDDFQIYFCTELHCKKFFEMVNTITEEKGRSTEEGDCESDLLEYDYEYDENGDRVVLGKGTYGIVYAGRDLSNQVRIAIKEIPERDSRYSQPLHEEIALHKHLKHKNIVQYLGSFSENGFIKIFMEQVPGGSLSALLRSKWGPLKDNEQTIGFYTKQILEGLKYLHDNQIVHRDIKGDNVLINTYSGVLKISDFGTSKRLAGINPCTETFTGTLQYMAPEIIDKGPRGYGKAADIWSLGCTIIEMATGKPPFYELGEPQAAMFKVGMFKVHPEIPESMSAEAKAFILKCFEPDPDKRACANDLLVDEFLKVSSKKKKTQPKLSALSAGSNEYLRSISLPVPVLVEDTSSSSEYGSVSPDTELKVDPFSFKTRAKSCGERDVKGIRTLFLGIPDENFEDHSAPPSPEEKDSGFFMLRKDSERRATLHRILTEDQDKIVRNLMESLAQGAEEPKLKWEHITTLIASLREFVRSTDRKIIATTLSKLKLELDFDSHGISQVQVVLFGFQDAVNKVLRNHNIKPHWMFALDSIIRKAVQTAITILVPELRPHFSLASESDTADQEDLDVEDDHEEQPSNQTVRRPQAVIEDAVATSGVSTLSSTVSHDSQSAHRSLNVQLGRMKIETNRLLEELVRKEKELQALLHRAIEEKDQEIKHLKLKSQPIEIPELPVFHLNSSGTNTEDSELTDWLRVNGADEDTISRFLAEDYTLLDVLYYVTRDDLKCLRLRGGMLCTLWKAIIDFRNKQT
Mitogen-activated protein kinase kinase kinase 1, sequence (Q13233 whole entry, the tested form may be a part): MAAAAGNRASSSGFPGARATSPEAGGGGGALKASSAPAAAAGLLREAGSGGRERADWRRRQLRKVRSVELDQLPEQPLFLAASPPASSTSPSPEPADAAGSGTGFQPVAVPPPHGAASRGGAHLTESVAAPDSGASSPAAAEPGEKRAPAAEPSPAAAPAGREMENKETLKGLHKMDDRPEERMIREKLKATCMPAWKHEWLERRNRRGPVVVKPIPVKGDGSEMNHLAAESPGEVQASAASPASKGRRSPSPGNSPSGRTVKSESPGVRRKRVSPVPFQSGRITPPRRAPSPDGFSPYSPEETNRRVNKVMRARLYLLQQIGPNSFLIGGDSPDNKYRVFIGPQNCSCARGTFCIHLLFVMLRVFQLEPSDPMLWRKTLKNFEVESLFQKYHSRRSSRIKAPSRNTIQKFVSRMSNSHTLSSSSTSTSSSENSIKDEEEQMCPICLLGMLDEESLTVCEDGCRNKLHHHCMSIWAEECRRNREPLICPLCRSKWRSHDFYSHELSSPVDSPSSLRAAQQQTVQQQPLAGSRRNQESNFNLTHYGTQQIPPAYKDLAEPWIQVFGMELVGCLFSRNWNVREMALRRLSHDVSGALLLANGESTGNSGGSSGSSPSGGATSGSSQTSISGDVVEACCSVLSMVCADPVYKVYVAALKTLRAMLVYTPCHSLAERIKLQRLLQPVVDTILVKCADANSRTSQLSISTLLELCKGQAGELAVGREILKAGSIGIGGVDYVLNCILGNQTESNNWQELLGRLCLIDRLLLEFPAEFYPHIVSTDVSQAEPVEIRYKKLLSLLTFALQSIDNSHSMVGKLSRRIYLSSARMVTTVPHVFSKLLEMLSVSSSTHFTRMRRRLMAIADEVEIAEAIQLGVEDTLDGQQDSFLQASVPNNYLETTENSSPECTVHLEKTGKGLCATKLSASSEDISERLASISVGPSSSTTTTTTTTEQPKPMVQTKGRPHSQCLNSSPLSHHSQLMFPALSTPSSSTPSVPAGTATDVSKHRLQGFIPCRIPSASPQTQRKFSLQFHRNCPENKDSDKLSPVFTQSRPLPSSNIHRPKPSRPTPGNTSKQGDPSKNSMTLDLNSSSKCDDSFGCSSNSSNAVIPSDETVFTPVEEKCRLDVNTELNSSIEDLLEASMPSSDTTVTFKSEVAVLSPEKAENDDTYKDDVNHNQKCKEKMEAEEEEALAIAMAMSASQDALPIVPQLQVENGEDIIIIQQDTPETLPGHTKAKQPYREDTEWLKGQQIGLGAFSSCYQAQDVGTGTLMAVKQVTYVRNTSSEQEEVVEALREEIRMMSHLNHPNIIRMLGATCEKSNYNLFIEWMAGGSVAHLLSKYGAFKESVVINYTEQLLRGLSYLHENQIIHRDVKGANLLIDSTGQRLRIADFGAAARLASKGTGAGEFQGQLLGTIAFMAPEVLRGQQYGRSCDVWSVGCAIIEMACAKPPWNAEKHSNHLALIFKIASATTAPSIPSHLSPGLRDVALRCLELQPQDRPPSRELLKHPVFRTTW
Mitogen-activated protein kinase 8, sequence (P45983 whole entry): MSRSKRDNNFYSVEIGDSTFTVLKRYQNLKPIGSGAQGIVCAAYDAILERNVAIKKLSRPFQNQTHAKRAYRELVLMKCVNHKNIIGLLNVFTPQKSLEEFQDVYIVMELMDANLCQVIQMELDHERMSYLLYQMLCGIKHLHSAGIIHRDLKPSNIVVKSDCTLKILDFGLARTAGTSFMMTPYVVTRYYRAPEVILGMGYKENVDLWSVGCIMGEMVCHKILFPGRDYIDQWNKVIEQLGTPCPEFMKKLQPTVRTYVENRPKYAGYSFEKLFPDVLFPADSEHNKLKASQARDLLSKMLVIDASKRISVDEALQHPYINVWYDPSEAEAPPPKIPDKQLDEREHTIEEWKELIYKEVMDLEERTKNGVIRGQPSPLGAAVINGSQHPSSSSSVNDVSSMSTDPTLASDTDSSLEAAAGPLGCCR
Focal adhesion kinase 1, sequence (Q05397 whole entry): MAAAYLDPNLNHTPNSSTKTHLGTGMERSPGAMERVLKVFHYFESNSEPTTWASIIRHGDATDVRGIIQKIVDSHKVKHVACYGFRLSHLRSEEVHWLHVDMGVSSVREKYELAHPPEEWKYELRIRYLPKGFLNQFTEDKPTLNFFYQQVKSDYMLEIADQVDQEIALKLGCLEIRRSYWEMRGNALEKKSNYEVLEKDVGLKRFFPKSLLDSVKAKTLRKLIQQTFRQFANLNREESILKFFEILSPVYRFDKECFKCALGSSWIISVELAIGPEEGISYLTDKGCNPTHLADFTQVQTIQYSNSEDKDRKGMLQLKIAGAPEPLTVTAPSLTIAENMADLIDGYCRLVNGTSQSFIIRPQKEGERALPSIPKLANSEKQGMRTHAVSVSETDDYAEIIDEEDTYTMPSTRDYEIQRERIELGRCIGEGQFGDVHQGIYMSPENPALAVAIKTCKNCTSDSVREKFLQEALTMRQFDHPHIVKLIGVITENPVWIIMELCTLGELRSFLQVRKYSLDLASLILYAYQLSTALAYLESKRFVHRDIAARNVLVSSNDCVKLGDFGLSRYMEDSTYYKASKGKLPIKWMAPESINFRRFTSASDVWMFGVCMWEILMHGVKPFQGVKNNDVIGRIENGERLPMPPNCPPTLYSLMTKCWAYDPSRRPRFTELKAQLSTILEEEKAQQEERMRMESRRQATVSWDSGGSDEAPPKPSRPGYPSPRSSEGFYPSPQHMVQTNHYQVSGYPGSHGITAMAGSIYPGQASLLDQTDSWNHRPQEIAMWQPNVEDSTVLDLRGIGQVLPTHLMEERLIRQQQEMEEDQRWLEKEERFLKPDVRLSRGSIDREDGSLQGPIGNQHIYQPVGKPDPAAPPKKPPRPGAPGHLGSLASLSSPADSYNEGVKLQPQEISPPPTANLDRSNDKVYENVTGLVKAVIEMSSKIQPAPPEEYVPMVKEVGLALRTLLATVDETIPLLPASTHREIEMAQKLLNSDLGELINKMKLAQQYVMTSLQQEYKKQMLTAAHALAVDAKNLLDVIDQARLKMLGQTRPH

Papp B→A at 10 µM [1]: 7.69 ×10⁻⁶ cm/s
Papp A→B at 10 µM [2]: 2.85 ×10⁻⁶ cm/s
GI50 (BT-474 [3]): 56 nM
microsomal CLint at 1 µM [4]: 21 µL/min/mg
SMILES: CC(C)(C(=O)NCCn1ccc2ncnc(Nc3ccc(Oc4cccc(Cl)c4)c(Cl)c3)c21)S(C)(=O)=O
T/C (BT-474 [5]): 24%

pIC50 (Insulin receptor): < 5.00
pIC50 [6]: < 5.00
pIC50 [7]: < 5.00
pIC50 [8]: 6.80
pIC50 [9]: 5.29
pIC50 [10]: < 5.00
pIC50 [11]: < 5.00
pIC50 [12]: < 5.00
pIC50 (Aurora kinase B): 6.30
pIC50 [13]: < 5.00
pIC50 (Focal adhesion kinase 1): < 5.00
pIC50 [15]: < 5.00
pIC50 [16]: < 5.00
pIC50 [18]: < 5.00
pIC50 (Angiopoietin-1 receptor): < 5.00
pIC50 [19]: < 5.00
pIC50 [20]: < 5.00
pIC50 [21]: < 5.00
pIC50 [22]: 6.01
pIC50 [23]: 5.48
pIC50 [24]: < 5.00
pIC50 [25]: < 5.00
pIC50 [26]: 5.44
pIC50 [27]: < 5.00
pIC50 [28]: < 5.00
pIC50 [29]: < 5.00
pIC50 [30]: < 5.00
pIC50 [31]: < 5.00
pIC50 [32]: < 5.00
pIC50 [35]: 5.41
pIC50 [36]: < 5.00
pIC50 [37]: < 5.00
SMILES: CC(C)(C(=O)NCCn1ccc2ncnc(Nc3ccc(Oc4cccc(Cl)c4)c(Cl)c3)c21)S(C)(=O)=O.Cc1ccc(S(=O)(=O)O)cc1
T/C [14]: 0%
T/C [17]: 41%
T/C [33]: -1%
T/C [34]: 41%

Papp B→A at 10 µM [1]: 6.87 ×10⁻⁶ cm/s
Papp A→B at 10 µM [2]: 5.05 ×10⁻⁶ cm/s
SMILES: CC(C)(O)CC(=O)NCCn1ccc2ncnc(Nc3ccc(Oc4cccc(C(F)(F)F)c4)c(Cl)c3)c21 [TAK-285]
T/C [14]: 11%
T/C [17]: 14%
T/C (BT-474 [5]): 29%
T/C [33]: -12%
T/C [34]: 44%
